“And” between values parts separate entries of the source, which are not always exact repeats. Equal entries are not always repeated. The source made the active and inactive calls.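 Rule for the calls: active = compounds halving thioesterase enzyme activity at 20 µM or lower; inactive = the rest.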
Target: Fatty acid synthase (Homo sapiens) (UniProt P49327)
Test: FAS thioesterase domain inhibitors, SAR follow-up, biochemical, kinetic fluorescence, OMFH substrate, round 2, powder samples (AID 652286)
Conditions: recombinant FAS-TE, OMFH fluorogenic substrate
Method in brief: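 Test system: FAS thioesterase domain enzyme | Medium: Tris-HCl pH 7.5 buffer with NaCl, sarcosine, TCEP, Brij35 | Also added: OMFH fluorogenic substrate (2x stock 60 µM) | Dosing: Dose-response series, 5.5% DMSO final in well | Times: 10-min read interval, room temperature | Signal: Fluorescence at 480/540 nm, kinetic mode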

Chain of Fatty acid synthase (Homo sapiens) (P49327 whole entry, looked up, the tested form may be a part): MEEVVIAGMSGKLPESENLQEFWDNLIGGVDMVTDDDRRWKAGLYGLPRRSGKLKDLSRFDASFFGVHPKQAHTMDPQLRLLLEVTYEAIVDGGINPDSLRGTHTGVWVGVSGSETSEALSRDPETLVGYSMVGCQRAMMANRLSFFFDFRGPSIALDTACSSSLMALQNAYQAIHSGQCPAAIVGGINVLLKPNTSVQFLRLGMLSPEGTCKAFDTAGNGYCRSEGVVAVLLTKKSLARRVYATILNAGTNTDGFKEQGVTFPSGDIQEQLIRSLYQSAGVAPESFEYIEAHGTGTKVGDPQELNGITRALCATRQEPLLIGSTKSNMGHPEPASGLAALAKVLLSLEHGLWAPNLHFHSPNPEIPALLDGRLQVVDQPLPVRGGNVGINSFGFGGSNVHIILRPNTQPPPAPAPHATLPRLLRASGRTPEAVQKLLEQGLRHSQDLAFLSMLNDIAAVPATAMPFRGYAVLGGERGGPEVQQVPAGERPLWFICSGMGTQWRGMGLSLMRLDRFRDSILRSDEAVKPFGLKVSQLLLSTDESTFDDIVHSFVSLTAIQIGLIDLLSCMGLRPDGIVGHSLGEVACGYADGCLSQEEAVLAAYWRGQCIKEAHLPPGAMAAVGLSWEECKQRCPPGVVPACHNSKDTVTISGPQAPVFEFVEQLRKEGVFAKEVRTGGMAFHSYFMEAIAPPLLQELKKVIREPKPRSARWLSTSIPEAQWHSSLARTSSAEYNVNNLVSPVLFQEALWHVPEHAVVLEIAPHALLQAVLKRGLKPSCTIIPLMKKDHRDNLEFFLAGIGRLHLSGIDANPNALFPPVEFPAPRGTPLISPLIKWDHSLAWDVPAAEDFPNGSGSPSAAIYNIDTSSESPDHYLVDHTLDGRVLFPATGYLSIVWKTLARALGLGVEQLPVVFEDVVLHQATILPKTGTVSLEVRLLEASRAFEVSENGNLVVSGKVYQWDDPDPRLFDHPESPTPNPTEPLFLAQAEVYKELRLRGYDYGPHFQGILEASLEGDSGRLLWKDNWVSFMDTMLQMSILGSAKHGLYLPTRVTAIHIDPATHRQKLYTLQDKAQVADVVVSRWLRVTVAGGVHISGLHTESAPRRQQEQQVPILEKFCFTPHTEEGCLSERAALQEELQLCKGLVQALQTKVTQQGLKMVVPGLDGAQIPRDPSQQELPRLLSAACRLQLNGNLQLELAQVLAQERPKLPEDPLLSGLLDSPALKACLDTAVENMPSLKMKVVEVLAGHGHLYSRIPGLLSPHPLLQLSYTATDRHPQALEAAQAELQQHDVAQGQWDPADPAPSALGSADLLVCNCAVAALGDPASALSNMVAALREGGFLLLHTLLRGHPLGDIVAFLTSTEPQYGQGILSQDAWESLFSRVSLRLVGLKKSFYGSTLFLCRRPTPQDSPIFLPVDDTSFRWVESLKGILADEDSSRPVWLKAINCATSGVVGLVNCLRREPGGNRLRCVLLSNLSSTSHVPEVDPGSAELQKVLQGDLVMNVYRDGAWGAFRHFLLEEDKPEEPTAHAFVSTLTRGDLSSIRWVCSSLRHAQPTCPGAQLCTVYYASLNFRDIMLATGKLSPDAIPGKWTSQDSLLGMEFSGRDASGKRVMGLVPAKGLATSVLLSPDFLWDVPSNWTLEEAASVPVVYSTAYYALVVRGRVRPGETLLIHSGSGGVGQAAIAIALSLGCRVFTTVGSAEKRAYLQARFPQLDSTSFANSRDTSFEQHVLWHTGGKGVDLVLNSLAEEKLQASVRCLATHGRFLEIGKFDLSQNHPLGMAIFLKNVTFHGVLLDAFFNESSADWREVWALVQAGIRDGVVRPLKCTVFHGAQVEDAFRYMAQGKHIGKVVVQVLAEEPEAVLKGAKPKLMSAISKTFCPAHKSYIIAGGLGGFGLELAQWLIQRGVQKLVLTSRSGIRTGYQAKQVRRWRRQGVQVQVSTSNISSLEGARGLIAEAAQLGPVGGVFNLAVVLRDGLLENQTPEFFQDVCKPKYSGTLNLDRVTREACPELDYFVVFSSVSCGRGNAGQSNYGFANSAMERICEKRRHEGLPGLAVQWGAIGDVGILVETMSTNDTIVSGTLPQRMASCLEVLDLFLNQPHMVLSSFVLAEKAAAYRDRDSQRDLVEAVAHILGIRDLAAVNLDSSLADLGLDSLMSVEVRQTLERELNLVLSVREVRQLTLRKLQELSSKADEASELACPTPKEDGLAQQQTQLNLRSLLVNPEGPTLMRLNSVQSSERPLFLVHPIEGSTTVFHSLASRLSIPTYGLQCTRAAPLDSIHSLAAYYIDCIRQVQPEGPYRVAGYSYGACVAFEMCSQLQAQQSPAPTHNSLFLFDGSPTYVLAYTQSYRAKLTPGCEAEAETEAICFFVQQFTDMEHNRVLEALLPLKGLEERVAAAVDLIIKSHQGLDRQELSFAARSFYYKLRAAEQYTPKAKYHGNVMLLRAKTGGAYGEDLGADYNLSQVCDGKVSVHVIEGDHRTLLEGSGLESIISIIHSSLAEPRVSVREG

Compound	IC50
CCCCCC(=O)Nc1nc(-c2ccc(S(=O)(=O)N3CCC(C)CC3)cc2)cs1	762 nM
CCCCCCC(=O)Nc1nc(-c2ccc(S(=O)(=O)N3CCCC3)cc2)cs1	874 nM
CCCCCCC(=O)Nc1nc(-c2ccc(S(=O)(=O)N3CCC(C)CC3)cc2)cs1	5850 nM
CCC(CC)C(=O)Nc1nc(-c2ccc(S(=O)(=O)N3CCC(C)CC3)cc2)cs1	1820 nM
CCCCCCC(=O)Nc1nc(-c2ccc(S(=O)(=O)N3CCCCC3C)cc2)cs1 (stereo not drawn)	4430 nM
CCCCCCC(=O)Nc1nc(-c2ccc(S(=O)(=O)N(CC)CC)cc2)cs1	1400 nM
CCC(C)C(=O)Nc1nc(-c2ccc(S(=O)(=O)N(CC)CC)cc2)cs1 (stereo not drawn)	1060 nM and 152 nM
CC(C)CC(=O)Nc1nc(-c2ccc(S(=O)(=O)N3CCCC3)cc2)cs1	1640 nM
CC(C)CC(=O)Nc1nc(-c2ccc(S(=O)(=O)N3CCC(C)CC3)cc2)cs1	inactive
Cn1c(SCC(=O)Nc2ncc(C(F)(F)F)cc2Cl)nnc1-c1ccc(Cl)cc1	682 nM

Results, then the compound that gave them:

IC50	Compound
137 nM	CCCCCC(=O)Nc1nc(-c2ccc(S(=O)(=O)N3CCCC3)cc2)cs1
141 nM	CCC(C)C(=O)Nc1nc(-c2ccc(S(=O)(=O)N3CCCC3)cc2)cs1 (stereo not drawn)
254 nM	CCC(CC)C(=O)Nc1nc(-c2ccc(S(=O)(=O)N3CCCC3)cc2)cs1
358 nM	CCCCC(=O)Nc1nc(-c2ccc(S(=O)(=O)N3CCCCC3C)cc2)cs1 (stereo not drawn)
365 nM	CN(Cc1ccc(C(C)(C)C)cc1)C(=O)Cc1ccc(S(=O)(=O)N2CCOCC2)s1
190 nM	CCCCCC(=O)Nc1nc(-c2ccc(S(=O)(=O)N(CC)CC)cc2)cs1
122 nM	CCCCCCCCCCC[C@H](C[C@@H]1OC(=O)[C@H]1CCCCCC)OC(=O)[C@@H](NC=O)C(C)C
201 nM	CCCCC(=O)Nc1nc(-c2ccc(S(=O)(=O)N3CCOCC3)cc2)cs1
405 nM	CCC(C)C(=O)Nc1nc(-c2ccc(S(=O)(=O)N3CCC(C)CC3)cc2)cs1 (stereo not drawn)
489 nM	CC1CCN(S(=O)(=O)c2ccc(-c3csc(NC(=O)C(C)C)n3)cc2)CC1
278 nM	CCC(C)C(=O)Nc1nc(-c2ccc(S(=O)(=O)N3CCCCC3C)cc2)cs1 (stereo not drawn)
343 nM	CCC(CC)C(=O)Nc1nc(-c2ccc(S(=O)(=O)N(CC)CC)cc2)cs1
552 nM	CCCCCC(=O)Nc1nc(-c2ccc(S(=O)(=O)N3CCCCC3C)cc2)cs1 (stereo not drawn)
